Our source for the inhibition of growth and Activity values is ChEMBL document CHEMBL3045023, “Design, synthesis, and antiviral activity evaluation of phenanthrene-based antofine derivatives” (2012).

Assay type in all cases: functional
The subject of assay [1] is Tobacco mosaic virus. The assay can be described thus: Antiviral activity against Tobacco mosaic virus (TMV) assessed as inhibition of viral growth at 1 ug/mL. To be noted: read-out: GI.
Assay [2] deals with Tobacco mosaic virus. The assay can be described thus: Antiviral activity against Tobacco mosaic virus (TMV) inoculation on Nicotiana tabacum L. whole leaves assessed as virus infection protective effect at 500 ug/mL measured 3 to 4 days post inoculation. An outline of the steps:
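On N. tabacum L. leaves of the same age, compound was smeared on the left half and solvent on the right half as control. After 12 h, leaves were dusted with silicon carbide, brush-inoculated with TMV (6 × 10−3 mg/mL), then washed. Local lesions were counted 3–4 days later, in triplicate. Inhibition % was calculated from average lesion numbers versus control.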

In assay [3] the test system is Tobacco mosaic virus. The assay can be described thus: Antiviral activity against Tobacco mosaic virus (TMV) inoculation on Nicotiana tabacum L. whole leaves assessed as virus infection curative effect at 500 ug/mL measured 3 to 4 days post inoculation. An outline of the steps:
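Whole N. tabacum L. leaves of the same age were inoculated with TMV (6.0 × 10−3 mg/mL), then washed and dried. Compound was then smeared on the left half and solvent on the right half as control. Local lesions were counted 3–4 days post-inoculation, in triplicate. Inhibition % was calculated from average lesion numbers versus control.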

In assay [4] the test system is Tobacco mosaic virus. The assay can be described thus: Antiviral activity against Tobacco mosaic virus (TMV) inoculation on Nicotiana tabacum L. whole leaves assessed as virus inactivation effect at 500 ug/mL measured 3 to 4 days post inoculation. An outline of the steps:
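TMV was mixed with an equal volume of compound solution for 30 min. The mixture was inoculated on the left half of N. tabacum L. leaves, and virus mixed with solvent on the right half as control. Local lesions were recorded 3–4 days post-inoculation, in triplicate. Inhibition % was calculated from average lesion numbers versus control.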

For assay [5], the system named is Tobacco mosaic virus. The assay can be described thus: Antiviral activity against Tobacco mosaic virus (TMV) assessed as inhibition of viral growth at 500 ug/mL. Conditions: read-out: GI. In a few lines: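 Leaves of 5–6-growth-stage tobacco were rub-inoculated with TMV juice (5.88 × 10−2 μg/mL), then cut into halves along the main vein. One half was immersed in 500 μg/mL compound and the other in double-distilled water, each for 20 min. Halves were cultured at 25 °C for 72 h, with at least 3 replicates. Inhibition % = (control − treated average lesion number)/control × 100.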

Take `COc1ccc2c3c(c4cc(OC)c(OC)cc4c2c1)C[C@H]1CCCN1C3` [(-)-ANTOFINE]: in the assay with Tobacco mosaic virus [1], the inhibition of growth at 1 µg/mL worked out at 63%.
Consider `CCN(CC)C(=O)[C@H]1CCCN1Cc1c(Br)c2cc(OC)c(OC)cc2c2cc(OC)ccc12`, for which the values for the Activity with Tobacco mosaic virus [2], in the assay with Tobacco mosaic virus [3] and in the assay with Tobacco mosaic virus [4] were 33.1%, 31.4% and 27.6%, respectively. Moreover, in the assay with Tobacco mosaic virus [5], the inhibition of growth at 500 µg/mL worked out at 35.7%.
For `COc1cc2cc(CN3CCCCC3)c3cc(OC)c(OC)cc3c2cc1OC`, the Activity came to 35.9% in the assay with Tobacco mosaic virus [2], 35.2% with Tobacco mosaic virus [3] and 30% in the assay with Tobacco mosaic virus [4]. Also, in the assay with Tobacco mosaic virus [5], the inhibition of growth at 500 µg/mL is 38.4%.
On to `COc1cc2c(Br)c(CN3CCC[C@H]3C(N)=O)c3cc(OC)c(OC)cc3c2cc1OC`, for which the figures for the Activity in the assay with Tobacco mosaic virus [2], in the assay on Tobacco mosaic virus [3] and in the assay with Tobacco mosaic virus [4] were 39.5%, 36.6% and 42.1%, respectively. Besides, the inhibition of growth at 500 µg/mL in the assay on Tobacco mosaic virus [5] came to 44.3%.
Turning to `COC(=O)[C@@H]1CCCN1C(=O)/C(=C/c1ccc(OC)c(OC)c1)c1ccc(OC)c(OC)c1`, the Activity was determined as 23.6% in the assay with Tobacco mosaic virus [2], 17.2% in the assay with Tobacco mosaic virus [3] and 21.1% in the assay on Tobacco mosaic virus [4]. The inhibition of growth at 500 µg/mL in the assay on Tobacco mosaic virus [5] came to 17.5%.
As to `CCN(CC)C(=O)c1cccn1Cc1c(Br)c2cc(OC)c(OC)cc2c2cc(OC)c(OC)cc12`, the Activity amounted to 13.1% with Tobacco mosaic virus [2], 10.6% in the assay with Tobacco mosaic virus [3] and 20% with Tobacco mosaic virus [4]. In addition, the inhibition of growth at 500 µg/mL with Tobacco mosaic virus [5] was 18.2%.
With `NC(=O)c1ncn([C@@H]2O[C@H](CO)[C@@H](O)[C@H]2O)n1` [RIBAVIRIN], the Activity in the assay on Tobacco mosaic virus [2] is reported as 34.2%; with Tobacco mosaic virus [3] it was 34.5%; in the assay on Tobacco mosaic virus [4] it was 32.1%. Further, the inhibition of growth at 500 µg/mL with Tobacco mosaic virus [5] is 38.5%.
For `COc1cc2cc(CN3C(=O)CC[C@H]3C(=O)OC(C)(C)C)c3cc(OC)c(OC)cc3c2cc1OC`, in that order: 23.5%, 16.8%, 27.1% and 14.2%.
For the compound `COc1cc2cc(C(=O)N3CCC[C@H]3CBr)c3cc(OC)c(OC)cc3c2cc1OC`, the Activity is 36.9% in the assay with Tobacco mosaic virus [2], 26.7% in the assay with Tobacco mosaic virus [3] and 27.6% with Tobacco mosaic virus [4]. Besides, the inhibition of growth at 500 µg/mL in the assay on Tobacco mosaic virus [5] is 21.9%.
Take `COc1cc2c3c(c4ccc(O)cc4c2cc1OC)CN1CCC[C@@H]1C3`: the inhibition of growth at 1 µg/mL with Tobacco mosaic virus [1] worked out at 70%.
Take `COc1ccc2c(Br)c(CN3CCC[C@H]3C(N)=O)c3cc(OC)c(OC)cc3c2c1`: the Activity in the assay on Tobacco mosaic virus [2] came out at 32.4%; with Tobacco mosaic virus [3], 30.7%; in the assay on Tobacco mosaic virus [4], 12.3%. For the same compound, the inhibition of growth at 500 µg/mL in the assay on Tobacco mosaic virus [5] worked out at 35.5%.
The like results for `COc1cc2cc(C(=O)N3CCC[C@H]3CO)c3cc(OC)c(OC)cc3c2cc1OC` were, in that order, 25.6%, 30.2%, 29.5% and 32.8%.
In the case of `COc1ccc2c(CN3CCC[C@H]3C#N)c(Br)c3cc(OC)c(OC)cc3c2c1`, the values for the Activity in the assay on Tobacco mosaic virus [2], with Tobacco mosaic virus [3] and with Tobacco mosaic virus [4] were 15.3%, 20.5% and 12.6%, respectively. The inhibition of growth at 500 µg/mL in the assay with Tobacco mosaic virus [5] was determined as 22.7%.
Turning to `CCN(CC)C(=O)[C@@H]1CCCCN1Cc1c(Br)c2cc(OC)c(OC)cc2c2cc(OC)ccc12`, the Activity with Tobacco mosaic virus [2] was 34.3%; in the assay on Tobacco mosaic virus [3] it was 26.4%; in the assay with Tobacco mosaic virus [4] it was 25.2%. Further, the inhibition of growth at 500 µg/mL with Tobacco mosaic virus [5] worked out at 30.7%.
Turning to `COc1cc2c(Br)c(CN3CCC[C@H]3C#N)c3cc(OC)c(OC)cc3c2cc1OC`, the Activity in the assay with Tobacco mosaic virus [2] was determined as 33.3%; in the assay on Tobacco mosaic virus [3] it was 18.2%; in the assay with Tobacco mosaic virus [4], 10.3%. The inhibition of growth at 500 µg/mL with Tobacco mosaic virus [5] is 24.7%.
As for `COc1cc2cc(C(=O)N3CCC[C@H]3C#N)c3cc(OC)c(OC)cc3c2cc1OC`, the Activity was found to be 10.3% with Tobacco mosaic virus [2], 15.6% in the assay with Tobacco mosaic virus [3] and 17.6% with Tobacco mosaic virus [4]. Besides, in the assay with Tobacco mosaic virus [5], the inhibition of growth at 500 µg/mL was 12.5%.
Take `CCN(CC)C(=O)[C@H]1CCCN1Cc1c(Br)c2cc(OC)c(OC)cc2c2cc(OC)c(OC)cc12`: the Activity in the assay on Tobacco mosaic virus [2] turned out to be 27.6%; in the assay on Tobacco mosaic virus [3], 30.2%; in the assay on Tobacco mosaic virus [4], 21.3%. Moreover, the inhibition of growth at 500 µg/mL in the assay with Tobacco mosaic virus [5] turned out to be 33.3%.
